The values below come from ChEMBL document CHEMBL1128234, “Isothiocyanate-substituted benzyl ether opioid receptor ligands derived from 6 beta-naltrexol” (J Med Chem, 1995).

By IC50 is commonly meant the concentration that inhibits the measured activity by half. Low readings indicate inhibition by little substance, high ones a need for much substance.

In assay [1] the target is Kappa-type opioid receptor (Cavia porcellus, UniProt P41144). The assay is described as follows: Inhibitory concentration against Opioid receptor kappa 1 using [3H]- U-69,593 radioligand. In outline: (§1)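 Guinea pig brain (minus cerebellum) homogenate in 0.05 M Tris pH 7.4, diluted 1:60 (0.8-1.5 mg protein/ml). Ligand tested in duplicate at nine concentrations; 60 min at 25 °C. Nonspecific binding defined with naloxone. Filtration, ice-cold buffer rinse, scintillation counting.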

Assay [2] addresses Mu-type opioid receptor (Cavia porcellus, UniProt P97266). The assay is described as follows: Inhibitory concentration was determined against Opioid receptor mu 1 using [3H]- DAMGO radioligand. In outline: as §1
Assay [3] has as its target Kappa-type opioid receptor (Cavia porcellus) (UniProt P41144). The assay can be described thus: Irreversible binding affinity at Opioid receptor kappa 1 was evaluated as % of control specific binding remaining unwashed at concentration of 20 (nM) using [3H]U-69593 radioligand. In short, it runs like this:
(§2)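 Diluted guinea pig brain homogenate is exposed to ligand for 60 min at 25 °C; protected samples are first preincubated 15 min at 37 °C with 1 naloxone. Washed samples are diluted in ice-cold Tris pH 7.4, spun at 10000g for 15 min at 4 °C, then resuspended and incubated 15 min at 37 °C, twice. Read-out is standard radioligand binding, expressed as % of recovery-sample specific binding. Test ligands run in triplicate; reference averaged over three assays.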

The target is the same in assay [4]. The assay is described as follows: Irreversible binding affinity at Opioid receptor kappa 1 was evaluated as % of control specific binding remaining unwashed at concentration of 30 (nM) using [3H]U-69593 radioligand. In short, it runs like this: as §2
The target is the same in assay [5]. The assay is described as follows: Irreversible binding affinity at Opioid receptor kappa 1 was evaluated as % of control specific binding remaining washed at concentration of 20 (nM) using [3H]U-69593 radioligand. In outline: as §2
Assay [6] has the same target. The assay is described as follows: Irreversible binding affinity at Opioid receptor kappa 1 was evaluated as % of control specific binding remaining washed at concentration of 30 (nM) using [3H]U-69593 radioligand. In short, it runs like this:
as §2

Assay [7] has the same target. The assay can be described thus: Irreversible binding affinity at Opioid receptor kappa 1 was evaluated as % of control specific binding remaining protected at concentration of 20 (nM) using [3H]U-69593 radioligand. In short, it runs like this: as §2
Assay [8] has the same target. The assay can be described thus: Irreversible binding affinity at Opioid receptor kappa 1 was evaluated as % of control specific binding remaining protected at concentration of 30 (nM) using [3H]U-69593 radioligand. In outline:
as §2

In assay [9] the target is Opioid receptors; mu/kappa/delta. The assay can be described thus: Inhibitory concentration was determined against Opioid receptors using [3H]- bremazocine radioligand. In kind it is protein assay, Cavia porcellus. In short, it runs like this:
as §1

In assay [10] the target is Kappa-type opioid receptor (Cavia porcellus) (UniProt P41144). The assay is described as follows: Irreversible binding affinity at Opioid receptor kappa 1 was evaluated as % of control specific binding remaining washed at concentration of 150 (nM) using [3H]U-69593 radioligand. In outline: as §2
Assay [11] has the same target. The assay can be described thus: Irreversible binding affinity at Opioid receptor kappa 1 was evaluated as % of control specific binding remaining protected at concentration of 150 (nM) using [3H]U-69593 radioligand. In outline: as §2
Assay [12] concerns the target Mu-type opioid receptor (Cavia porcellus) (UniProt P97266). The assay is described as follows: Irreversible binding affinity at mu-receptor was evaluated as % of control specific binding remaining protected at concentration of 35 (nM) using [3H]DAMGO radioligand. In short, it runs like this: as §2
Assay [13] shares this target. The assay can be described thus: Irreversible binding affinity at mu-receptor was evaluated as % of control specific binding remaining unwashed at concentration of 35 (nM) using [3H]DAMGO radioligand. In outline:
(§3)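 Guinea pig brain homogenate (less cerebellum) in 0.05 M Trizma pH 7.4, diluted 1:60. It was incubated with ligand 60 min at 25 °C, then diluted in ice-cold buffer and centrifuged 10000g. Washed samples were resuspended in buffer, incubated 15 min at 37 °C and recentrifuged. Binding used 1.0 nM [3H]DAMGO for 60 min at 25 °C, with filtration and counting. Nonspecific binding was set with 10 µM naloxone. Triplicates; % specific binding was taken relative to recovery controls.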

In assay [14] the target is Kappa-type opioid receptor (Cavia porcellus) (UniProt P41144). The assay is described as follows: Irreversible binding affinity at Opioid receptor kappa 1 was evaluated as % of control specific binding remaining unwashed at concentration of 90 (nM) using [3H]U-69593 radioligand. In short, it runs like this:
as §2

Assay [15] deals with Mu-type opioid receptor (Cavia porcellus) (UniProt P97266). The assay can be described thus: Irreversible binding affinity at mu-receptor was evaluated as % of control specific binding remaining washed at concentration of 35 (nM) using [3H]-DAMGO radioligand. In short, it runs like this:
as §3

In assay [16] the target is Kappa-type opioid receptor (Cavia porcellus) (UniProt P41144). The assay is described as follows: Irreversible binding affinity at Opioid receptor kappa 1 was evaluated as % of control specific binding remaining protected at concentration of 90 (nM) using [3H]U-69593 radioligand. In short, it runs like this: as §2
The target is the same in assay [17]. The assay can be described thus: Irreversible binding affinity at Opioid receptor kappa 1 was evaluated as % of control specific binding remaining washed at concentration of 90 (nM) using [3H]-U-69,593 radioligand. In outline: as §2

Chain of Kappa-type opioid receptor (P41144 whole entry): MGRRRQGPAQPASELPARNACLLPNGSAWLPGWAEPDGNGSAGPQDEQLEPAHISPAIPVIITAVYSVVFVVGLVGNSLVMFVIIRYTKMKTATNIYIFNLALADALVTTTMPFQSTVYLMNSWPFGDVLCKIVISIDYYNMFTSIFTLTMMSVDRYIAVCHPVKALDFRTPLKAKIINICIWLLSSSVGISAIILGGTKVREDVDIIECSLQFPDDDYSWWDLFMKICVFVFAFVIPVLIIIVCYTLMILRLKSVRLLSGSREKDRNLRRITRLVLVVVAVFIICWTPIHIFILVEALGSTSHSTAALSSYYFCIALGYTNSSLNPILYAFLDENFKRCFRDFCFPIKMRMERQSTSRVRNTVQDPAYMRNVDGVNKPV
Chain of Kappa-type opioid receptor (Cavia porcellus) (P41144 whole entry): as above
Chain of Mu-type opioid receptor (Cavia porcellus) (P97266 whole entry): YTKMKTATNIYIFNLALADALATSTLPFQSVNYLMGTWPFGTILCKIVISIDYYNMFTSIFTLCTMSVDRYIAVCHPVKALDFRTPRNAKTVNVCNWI
Chain of Mu-type opioid receptor (P97266 whole entry): as above

With `Oc1ccc2c3c1O[C@H]1[C@@H](O)CC[C@@]4(O)[C@@H](C2)N(CC2CC2)CC[C@]314`, the IC50 in [1] is 2.6 nM; in assay [2] it was 1.1 nM.
As for `Oc1ccc2c3c1O[C@H]1[C@H](OCc4cccc(CN=C=S)c4)CC[C@@]4(O)C(C2)N(CC2CC2)CCC314` (stereo not given in full), the values for the IC50 in assay [1], in assay [9] and in assay [2] were 6 nM, 24 nM and 19 nM, respectively. Besides, the Control in assay [3] was found to be 56%; in assay [4], 22%; in assay [5] it was 68%; in assay [6], 58%; in assay [7], 94%; in assay [8], 73%.
Consider `Oc1ccc2c3c1O[C@H]1[C@H](OCc4ccccc4CN=C=S)CC[C@@]4(O)C(C2)N(CC2CC2)CCC314` (stereo not given in full), for which the IC50 came to 43 nM in [1], 69 nM in assay [9] and 20 nM in assay [2]. Further, the Control was 35% in [10] and 45% in assay [11].
For `Oc1ccc2c3c1O[C@H]1[C@H](OCc4ccc(N=C=S)cc4)CC[C@@]4(O)C(C2)N(CC2CC2)CCC314` (stereo not given in full), the results for the IC50 in assay [1], in assay [9] and in [2] were 21 nM, 22 nM and 9.6 nM, respectively. The Control in assay [12] is 48%; in assay [13], 14%; in assay [14], 14%; in assay [15] it was 46%; in assay [16] it was 27%; in assay [17], 28%.
